Format in all cases: cell-based
One assay has as its target T1, Kir3.1/3.4 (Homo sapiens, UniProt P48544+P48549).
T1 sequence (P48549 1-501): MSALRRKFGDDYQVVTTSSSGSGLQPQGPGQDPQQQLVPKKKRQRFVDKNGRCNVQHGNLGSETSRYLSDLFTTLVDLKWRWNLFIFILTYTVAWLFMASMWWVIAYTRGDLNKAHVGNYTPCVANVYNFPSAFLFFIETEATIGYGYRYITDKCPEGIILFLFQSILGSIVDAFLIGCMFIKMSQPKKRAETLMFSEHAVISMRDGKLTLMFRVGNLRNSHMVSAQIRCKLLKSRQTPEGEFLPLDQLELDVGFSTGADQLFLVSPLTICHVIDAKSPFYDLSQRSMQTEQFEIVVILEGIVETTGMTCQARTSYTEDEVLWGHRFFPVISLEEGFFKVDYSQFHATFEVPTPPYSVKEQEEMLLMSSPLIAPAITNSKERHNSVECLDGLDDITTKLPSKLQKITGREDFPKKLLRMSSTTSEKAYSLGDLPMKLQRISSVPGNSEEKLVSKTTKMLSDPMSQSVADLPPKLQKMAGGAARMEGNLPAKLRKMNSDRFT
T1 sequence (P48544 1-419): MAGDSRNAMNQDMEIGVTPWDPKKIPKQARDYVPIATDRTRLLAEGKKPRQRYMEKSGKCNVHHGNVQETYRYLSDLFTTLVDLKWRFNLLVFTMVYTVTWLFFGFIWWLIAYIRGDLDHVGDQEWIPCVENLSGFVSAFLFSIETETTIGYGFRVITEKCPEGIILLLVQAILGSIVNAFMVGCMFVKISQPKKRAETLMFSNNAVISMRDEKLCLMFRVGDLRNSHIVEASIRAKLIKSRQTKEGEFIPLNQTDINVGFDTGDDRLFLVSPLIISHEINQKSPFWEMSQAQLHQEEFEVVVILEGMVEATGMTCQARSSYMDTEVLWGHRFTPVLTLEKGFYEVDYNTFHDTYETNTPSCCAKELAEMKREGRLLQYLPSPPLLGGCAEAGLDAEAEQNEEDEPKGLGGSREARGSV
The assay is described as follows: Two-electrode voltage clamp in Xenopus oocytes, Kir3.1/3.4. The settings on record: TEVC oocytes, 25 μM, mean ± SEM, n = 6. In short, it runs like this:
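Xenopus oocytes were injected with Kir3.1/3.2 or Kir3.1/3.4 cRNA and voltage-clamped with two electrodes at 20–23°C, with current at −80 mV followed over time. The bath was switched from K+-free to 90 mM K+ to activate the channel. Test compound in 90K was applied continuously at graded concentrations, then 2 mM Ba2+ was added. A final 0K switch measured leak. Time constant derived (n = 6 at 25 μM). Percent inhibition n = 4–6.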
For orientation: Two-electrode voltage clamp is typically applied to oocytes expressing channels or transporters.

A further assay has as its system Kir1.1. The assay is described as follows: Whole-cell patch clamp, Kir1.1. The settings on record: 20 μM, n = 5.
A further assay has as its target T2, Kir7.1 (Homo sapiens, UniProt O60928).
T2 sequence (O60928 1-360): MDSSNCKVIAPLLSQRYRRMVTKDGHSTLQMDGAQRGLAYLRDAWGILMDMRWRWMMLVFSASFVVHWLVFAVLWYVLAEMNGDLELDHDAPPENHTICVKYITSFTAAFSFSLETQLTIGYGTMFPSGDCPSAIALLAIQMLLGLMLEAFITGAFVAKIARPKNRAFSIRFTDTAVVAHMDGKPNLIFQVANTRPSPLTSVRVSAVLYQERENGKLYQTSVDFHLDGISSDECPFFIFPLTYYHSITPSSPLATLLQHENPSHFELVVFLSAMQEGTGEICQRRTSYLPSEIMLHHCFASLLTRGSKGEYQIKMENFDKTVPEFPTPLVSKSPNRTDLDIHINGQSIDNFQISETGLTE
The assay is described as follows: Two-electrode voltage clamp in Xenopus oocytes, Kir7.1. Put shortly: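 Stage V–VI Xenopus oocytes were defolliculated with 1 mg/mL collagenase and injected with 0.5–10 ng cRNA. They were kept at 16°C in modified L-15 for 24–72 h. Two-electrode voltage clamp at 20–23°C: held at −75 mV and stepped to −120 mV for 200 ms every 5 s, with current at −120 mV tracked over time. Test compound (50 μM) was perfused, then 2 mM Ba2+. Time constant of inhibition derived.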

A further assay concerns the target T3, Kir2.3 (Homo sapiens, UniProt P48050).
T3 sequence (P48050 1-445): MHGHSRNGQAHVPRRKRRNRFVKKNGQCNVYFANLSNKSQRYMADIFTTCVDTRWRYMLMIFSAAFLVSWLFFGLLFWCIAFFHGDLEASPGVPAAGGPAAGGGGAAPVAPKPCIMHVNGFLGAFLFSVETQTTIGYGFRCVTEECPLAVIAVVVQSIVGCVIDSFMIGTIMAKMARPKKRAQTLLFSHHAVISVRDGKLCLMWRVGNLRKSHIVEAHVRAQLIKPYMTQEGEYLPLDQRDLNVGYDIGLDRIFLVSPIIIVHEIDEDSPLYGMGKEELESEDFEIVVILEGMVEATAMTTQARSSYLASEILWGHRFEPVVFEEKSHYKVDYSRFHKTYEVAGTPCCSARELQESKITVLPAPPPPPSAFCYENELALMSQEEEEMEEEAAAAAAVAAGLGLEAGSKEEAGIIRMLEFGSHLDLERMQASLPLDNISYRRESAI
As to the kind of experiment: Whole-cell patch clamp, T-REx-HEK-293-Kir2.3 cells. In short, it runs like this:
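Monoclonal T-REx-HEK-293-Kir2.3 cells were patched after overnight induction with tetracycline (1 μg/mL). Pipette: 135 mM KCl, 1 mM MgCl2 (reduced against rundown), 1 mM EGTA, 10 mM HEPES, 2 mM Na2ATP, pH 7.3. Bath: 135 mM NaCl, 5 mM KCl, pH 7.4. Held at −75 mV and ramped −120 to 120 mV every 5 s, at 20–23°C. Test compound was bath-applied, then 2 mM BaCl2. CRC n = 4–6. τ taken from the time course.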
For orientation: Patch clamp records ionic current or voltage across a cell membrane.

We go through one compound from publication PMC3254186 (Frontiers in Pharmacology, 2011).

Regarding `Cc1ccc(OCC(O)Cn2c(=N)n(Cc3ccccc3)c3ccccc32)cc1` (stereo not drawn) [Compound 1, 1-(3-benzyl-2-imino-2,3-dihydro-1H-benzo[d]imidazol-1-yl)-3-(p-tolyloxy)propan-2-ol], on Kir3.1/3.4, the “time constant (τ) for inhibition of Kir3.1/3.4 currents” value is 27 ± 5 s. In the assay on Kir1.1, the “inhibition of Kir1.1” value is recorded as 49.5 ± 0.03%. Further, at Kir7.1 (TEVC oocytes, 50 μM, n = 8), the “time constant of Kir7.1 inhibition” value stood at 38 ± 6 s. Besides, the inhibition (commonly the relative decrease from the control value, in per cent) at 50 µM at Kir7.1 (read-out: inhibition of Kir7.1) was found to be 66 ± 6%. In addition, at Kir2.3 (IC50 Kir2.3, whole-cell patch clamp, T-REx-HEK-293-Kir2.3), the IC50 (commonly the midpoint of a concentration-inhibition curve) was about 1 µM. For the same compound, the “time constant for inhibition of Kir2.3” value on Kir2.3 (whole-cell patch clamp, 30 μM, mean ± SEM, n = 4) was 23 ± 2 s.
